Reference: ChEMBL document CHEMBL4376878, “Potent Thiophene Antagonists of Human Complement C3a Receptor with Anti-Inflammatory Activity” (J Med Chem, 2020)
Activity calls are given as the source filed them. No cut-off for these calls is given here.

What was measured:
[1] = molecular target: T1, C3a anaphylatoxin chemotactic receptor (Homo sapiens, UniProt Q16581); assay: Agonist activity at C3a receptor in human MDM cells assessed as induction of intracellular calcium release measured at 1 sec interval for => 200 secs by Fluo-3 AM dye-based FLIPR assay; type: cell-based
T1 sequence (Q16581 whole entry): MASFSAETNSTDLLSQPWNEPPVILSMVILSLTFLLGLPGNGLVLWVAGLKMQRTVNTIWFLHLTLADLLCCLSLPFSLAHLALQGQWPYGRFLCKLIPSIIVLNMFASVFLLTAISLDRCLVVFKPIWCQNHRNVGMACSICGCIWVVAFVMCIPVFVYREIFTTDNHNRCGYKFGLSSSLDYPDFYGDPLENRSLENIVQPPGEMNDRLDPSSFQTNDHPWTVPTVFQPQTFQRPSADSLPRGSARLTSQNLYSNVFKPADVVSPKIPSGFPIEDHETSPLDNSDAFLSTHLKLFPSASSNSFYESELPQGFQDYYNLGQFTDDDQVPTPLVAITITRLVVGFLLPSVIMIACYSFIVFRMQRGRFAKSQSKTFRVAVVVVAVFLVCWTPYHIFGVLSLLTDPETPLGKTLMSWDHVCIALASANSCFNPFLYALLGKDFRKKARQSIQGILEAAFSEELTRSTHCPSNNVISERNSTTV
Summary of the method: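 HMDMs were differentiated from CD14⁺ monocytes with M-CSF (100 ng/mL) for 7 days and seeded overnight at 5 × 10⁴ cells/well. Cells were loaded with 4 μM Fluo-3 AM for 1 h at 37 °C, then placed in HBSS with 2.5 mM probenecid and 20 mM HEPES, pH 7.4. Agonist was added on FLIPR and read at ex 495/em 520 nm. EC50 is relative to the maximum from 1 μM C3a; n ≥ 3.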

[2] = molecular target: T2, C3a anaphylatoxin chemotactic receptor (Homo sapiens) (UniProt Q16581); assay: Potency index, ratio of SB290157 IC50 to test compound IC50 for antagonist activity at C3a receptor in human MDM cells; type: cell-based
T2 sequence (whole entry): T1 sequence (Q16581 whole entry)

[3] = AUC (0 to 8 hrs) in Wistar rat at 10 mg/kg, po by LC-MS/MS analysis; type: ADME, organism-based; set-up: dose 10 mg/kg, time < 8 hr, route oral; conditions: in vivo
Summary of the method: (§1)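 Male Wistar rats with jugular vein catheter, fasted overnight; dosed p.o. by gavage in olive oil or i.v. via catheter in 50% DMSO. Blood drawn from conscious unrestrained rats 5 min before dosing, then 5, 15, 30 min and 1–8 h after. Volume replaced with heparinized saline. Rats fed after 4 h sample. n = 3 per route.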

[4] = AUC (0 to 8 hrs) in Wistar rat at 1 mg/kg, iv by LC-MS/MS analysis; type: ADME, organism-based; set-up: time < 8 hr, dose 1 mg/kg, route intravenous; conditions: in vivo; summary of the method: as §1
[5] = Elimination half-life in Wistar rat at 1 mg/kg, iv by LC-MS/MS analysis; type: ADME, organism-based; conditions: in vivo, read-out: beta t1/2; summary of the method: as §1
Rattus norvegicus [6] = assay: Antiinflammatory activity in Wistar rat model of BR103-induced paw edema assessed as reduction in hind paw swelling at 10 mg/kg, po administered via gavage pretreated for 2 hrs followed by BR103 challenge and measured after 30 mins by digital caliper method relative to control; type: functional; set-up: scale not given: the % may be the effect or the level left
Summary of the method: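 Male Wistar rats were given antagonist at 10 mg/kg by oral gavage in olive oil 2 h before intraplantar BR103 (350 μg in 100 μL of 5% DMSO). Sham paws received vehicle; sham and control rats received olive oil only. Paw thickness and width were measured with digital calipers at 0, 0.5, 1 and 2 h after agonist; n = 3 per group.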

Rattus norvegicus [7] = assay: Antiinflammatory activity in Wistar rat model of BR103-induced paw edema assessed as reduction in hind paw swelling at 30 mg/kg, po administered via gavage pretreated for 6 to 8 hrs followed by BR103 challenge and measured after 30 mins by digital caliper method relative to control; type: functional; set-up: scale not given: the % may be the effect or the level left
Summary of the method: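 For duration of action, antagonist was given at 30 mg/kg by oral gavage in olive oil at 1, 2, 4, 6, 8 or 12 h before intraplantar BR103 (350 μg/paw) in male Wistar rats. Controls received olive oil 2 h before challenge. Paw thickness and width were measured with calipers at 0 and 0.5 h; n = 3 per group.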

Rattus norvegicus [8] = assay: Antiinflammatory activity in Wistar rat model of BR103-induced paw edema assessed as reduction in hind paw swelling at 10 mg/kg, po administered via gavage pretreated for 4 hrs followed by BR103 challenge and measured after 30 mins by digital caliper method relative to control; type: functional, organism-based
Summary of the method: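 Male Wistar rats given 10 mg/kg p.o. in olive oil at 0.5, 1, 2 or 4 h before i.pl. BR103 (350 μg in 100 μL 5% DMSO). Control rats received olive oil. Paw thickness and width measured by digital calipers at 0 and 0.5 h after agonist. n = 3–5 per group, one-way ANOVA.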

Rattus norvegicus [9] = assay: Antiinflammatory activity in Wistar rat model of BR103-induced paw edema assessed as reduction in Il6 gene expression at 10 mg/kg, po administered via gavage pretreated for 2 hrs followed by BR103 challenge and measured after 30 mins by SYBR green dye based RT-PCR analysis; type: functional, organism-based
Summary of the method: (§2)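 Rats given 10 mg/kg p.o. in olive oil 2 h before i.pl. BR103 (350 μg/paw). Paws collected 0.5 h after agonist and homogenized in TRIsure for RNA. qPCR run in duplicate, normalized to Hprt, with fold change relative to sham. n = 3–5 male Wistar rats per group.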

Rattus norvegicus [10] = assay: Antiinflammatory activity in Wistar rat model of BR103-induced paw edema assessed as reduction in Il10 gene expression at 10 mg/kg, po administered via gavage pretreated for 2 hrs followed by BR103 challenge and measured after 30 mins by SYBR green dye based RT-PCR analysis; type: functional, organism-based; summary of the method: as §2
Rattus norvegicus [11] = assay: Antiinflammatory activity in Wistar rat model of BR103-induced paw edema assessed as increase in number of intact mast cells at 10 mg/kg, po administered via gavage pretreated for 2 hrs followed by BR103 challenge and measured after 30 mins by alcian blue/safranin O staining-based histopathological analysis; type: functional, organism-based
Summary of the method: (§3)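 Male Wistar rats 7–8 weeks old, given 10 mg/kg p.o. in olive oil 2 h before i.pl. BR103 (350 μg/paw). Sham/control received olive oil. Left paw plantar tissue taken 30 min after agonist and fixed in formalin. Frozen 5 μm sections stained with alcian blue/safranin O, or immunostained for tryptase, histamine or ED1. Positive cells quantified; n = 5 per group, one-way ANOVA.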

Rattus norvegicus [12] = assay: Antiinflammatory activity in Wistar rat model of BR103-induced paw edema assessed as inhibition of activation/degranulation of mast cells at 10 mg/kg, po administered via gavage pretreated for 2 hrs followed by BR103 challenge and measured after 30 mins by tryptase staining-based microscopic analysis; type: functional, organism-based; summary of the method: as §3
Rattus norvegicus [13] = assay: Antiinflammatory activity in Wistar rat model of BR103-induced paw edema assessed as reduction in number of ED1-positive macrophages at 10 mg/kg, po administered via gavage pretreated for 2 hrs followed by BR103 challenge and measured after 30 mins by immunohistochemical analysis; type: functional, organism-based; summary of the method: as §3
Rattus norvegicus [14] = assay: Antiinflammatory activity in Wistar rat model of BR103-induced paw edema assessed as reduction in histamine release at 10 mg/kg, po administered via gavage pretreated for 2 hrs followed by BR103 challenge and measured after 30 mins by immunohistochemical analysis; type: functional, organism-based; summary of the method: as §3
Rattus norvegicus [15] = assay: Antiinflammatory activity in Wistar rat model of BR103-induced paw edema assessed as reduction in hind paw swelling at 10 to 30 mg/kg, po administered via gavage pretreated for 2 hrs followed by BR103 challenge and measured after 30 mins by digital caliper method

## Cc1cc(C(c2ccc(Cl)cc2)c2ccc(Cl)cc2)sc1C(=O)N[C@@H](CCCNC(=N)N)C(=O)O
[1]; read-out: EC50
  EC50: > 100 µM
[1]; read-out: pEC50 (converted)
  EC50: > 100 µM
[2]
  Ratio IC50: 100
[3]
  AUC(0-t) at 8 h: 478 ng·h/mL
[4]
  AUC(0-t) at 8 h: 3800 ng·h/mL
[5]
  half-life: 3.18 h
Rattus norvegicus [6]
  Activity: 65%
Rattus norvegicus [7]
  Activity: 85%
Rattus norvegicus [8]
  Activity: Active
Rattus norvegicus [9]
  Activity: Active
Rattus norvegicus [10]
  Activity: Active
Rattus norvegicus [11]
  Activity: Active
Rattus norvegicus [12]
  Activity: Active
Rattus norvegicus [13]
  Activity: Active
Rattus norvegicus [14]
  Activity: Active
Rattus norvegicus [15]
  Activity: inactive
